Measured values from ChEMBL document CHEMBL3779840, “Discovery of 2-((3-Amino-4-methylphenyl)amino)-N-(2-methyl-5-(3-(trifluoromethyl)benzamido)phenyl)-4-(methylamino)pyrimidine-5-carboxamide (CHMFL-ABL-053) as a Potent, Selective, and Orally Available BCR-ABL/SRC/p38 Kinase Inhibitor for Chronic Myeloid Leukemia” (J Med Chem, 2016).
Active and inactive are the calls of the source. The calls are words filed in the database; no cut-off is given here.

Experiments:
[1] = Antiproliferative activity against mouse BA/F3 cells assessed as cell viability after 72 hrs by CellTiter-Glo or CCK-8 assay; assay type: cell-based, BaF3
[2] = molecular target: Mast/stem cell growth factor receptor Kit (Homo sapiens, UniProt P10721); assay: Inhibition of His-tagged recombinant human c-Kit […] expressed in mammalian expression system
[3] = molecular target: T1, Mitogen-activated protein kinase 14 (Homo sapiens, UniProt Q16539); assay: Inhibition of full length recombinant GST-tagged human p38-alpha expressed in Escherichia coli
T1 sequence (Q16539 whole entry): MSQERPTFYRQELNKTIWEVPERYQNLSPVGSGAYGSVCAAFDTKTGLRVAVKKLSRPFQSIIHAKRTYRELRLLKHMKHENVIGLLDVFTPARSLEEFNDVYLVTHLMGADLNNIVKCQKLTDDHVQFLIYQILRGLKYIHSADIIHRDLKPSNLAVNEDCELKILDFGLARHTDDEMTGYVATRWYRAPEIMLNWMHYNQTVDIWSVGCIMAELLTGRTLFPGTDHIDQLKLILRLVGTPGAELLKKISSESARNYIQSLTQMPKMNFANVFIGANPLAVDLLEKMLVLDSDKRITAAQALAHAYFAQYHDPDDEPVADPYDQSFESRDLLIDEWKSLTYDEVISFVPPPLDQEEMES
In short: (§1)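 IC50 values were determined with the Invitrogen SelectScreen biochemical kinase assay.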

[4] = molecular target: T2, Proto-oncogene tyrosine-protein kinase Src (Homo sapiens, UniProt P12931); assay: Inhibition of full length recombinant human C-terminal His-tagged SRC expressed in Baculovirus expression system; in short: as §1
T2 sequence (P12931 2-536 limits assumed): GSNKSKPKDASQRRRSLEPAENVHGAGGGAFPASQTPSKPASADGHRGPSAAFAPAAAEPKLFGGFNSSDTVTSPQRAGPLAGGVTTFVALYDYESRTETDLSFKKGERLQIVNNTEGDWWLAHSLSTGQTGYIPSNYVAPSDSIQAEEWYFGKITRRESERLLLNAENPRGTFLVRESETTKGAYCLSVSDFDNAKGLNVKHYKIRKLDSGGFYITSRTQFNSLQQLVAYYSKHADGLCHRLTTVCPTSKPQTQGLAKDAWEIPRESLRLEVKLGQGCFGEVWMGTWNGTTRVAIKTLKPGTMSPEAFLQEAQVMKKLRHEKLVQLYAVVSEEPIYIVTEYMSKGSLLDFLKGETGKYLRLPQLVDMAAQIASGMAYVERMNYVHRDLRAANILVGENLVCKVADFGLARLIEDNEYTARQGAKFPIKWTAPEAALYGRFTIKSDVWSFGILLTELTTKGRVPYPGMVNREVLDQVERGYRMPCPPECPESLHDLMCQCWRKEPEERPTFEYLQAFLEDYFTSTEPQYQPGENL

[5] = Antiproliferative activity against human U937 cells assessed as cell viability after 72 hrs by CellTiter-Glo or CCK-8 assay; assay type: functional; details: U-937, 72 h
[6] = Antiproliferative activity against human MOLM14 cells assessed as cell viability after 72 hrs by CellTiter-Glo or CCK-8 assay; assay type: functional; details: MOLM-14, 72 h
HEL = assay: Antiproliferative activity against human HEL cells assessed as cell viability after 72 hrs by CellTiter-Glo or CCK-8 assay; assay type: functional
[7] = Antiproliferative activity against […] CHL cells assessed as cell viability after 72 hrs by CellTiter-Glo or CCK-8 assay; assay type: cell-based, Cricetulus griseus; details: chinese hamster
[8] = molecular target: T3, Bcr/Abl fusion protein (Homo sapiens) (UniProt P00519+P11274); assay: Inhibition of BCR/ABL autophosphorylation at Y245 site in human K562 cells at 300 nM after 1 hr by immunoblotting method; assay type: cell-based
T3 sequence (P00519 whole entry, looked up, the tested form may be a part): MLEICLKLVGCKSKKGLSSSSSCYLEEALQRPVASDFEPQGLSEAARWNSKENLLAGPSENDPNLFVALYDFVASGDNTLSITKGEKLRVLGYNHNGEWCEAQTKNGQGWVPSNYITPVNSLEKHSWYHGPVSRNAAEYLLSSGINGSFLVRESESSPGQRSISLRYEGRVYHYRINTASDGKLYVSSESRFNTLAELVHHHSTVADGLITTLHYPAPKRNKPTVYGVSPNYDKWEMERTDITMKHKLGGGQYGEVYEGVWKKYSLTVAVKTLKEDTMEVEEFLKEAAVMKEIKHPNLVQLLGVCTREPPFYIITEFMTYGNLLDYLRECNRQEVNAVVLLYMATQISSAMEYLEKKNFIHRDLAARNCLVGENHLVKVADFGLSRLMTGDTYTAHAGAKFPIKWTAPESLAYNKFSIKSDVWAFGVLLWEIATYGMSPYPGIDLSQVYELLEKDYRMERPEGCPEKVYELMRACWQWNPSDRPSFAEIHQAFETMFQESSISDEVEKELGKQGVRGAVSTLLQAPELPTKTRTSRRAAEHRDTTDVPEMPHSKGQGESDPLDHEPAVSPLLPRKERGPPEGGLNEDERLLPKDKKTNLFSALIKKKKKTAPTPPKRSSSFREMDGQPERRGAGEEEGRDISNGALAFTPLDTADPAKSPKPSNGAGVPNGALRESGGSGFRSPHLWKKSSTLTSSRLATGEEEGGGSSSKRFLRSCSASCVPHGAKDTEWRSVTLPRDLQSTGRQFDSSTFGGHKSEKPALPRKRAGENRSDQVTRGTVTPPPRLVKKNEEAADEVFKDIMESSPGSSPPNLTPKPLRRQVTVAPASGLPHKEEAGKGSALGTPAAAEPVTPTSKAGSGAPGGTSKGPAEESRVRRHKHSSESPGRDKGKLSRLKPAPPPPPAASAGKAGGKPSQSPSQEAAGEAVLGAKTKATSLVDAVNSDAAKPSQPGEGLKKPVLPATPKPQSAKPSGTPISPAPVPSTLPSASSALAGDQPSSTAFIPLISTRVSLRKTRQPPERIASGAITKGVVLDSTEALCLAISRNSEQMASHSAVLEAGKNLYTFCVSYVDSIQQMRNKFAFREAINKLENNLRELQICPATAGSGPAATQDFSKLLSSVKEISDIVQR
T3 sequence (P11274 whole entry, looked up, the tested form may be a part): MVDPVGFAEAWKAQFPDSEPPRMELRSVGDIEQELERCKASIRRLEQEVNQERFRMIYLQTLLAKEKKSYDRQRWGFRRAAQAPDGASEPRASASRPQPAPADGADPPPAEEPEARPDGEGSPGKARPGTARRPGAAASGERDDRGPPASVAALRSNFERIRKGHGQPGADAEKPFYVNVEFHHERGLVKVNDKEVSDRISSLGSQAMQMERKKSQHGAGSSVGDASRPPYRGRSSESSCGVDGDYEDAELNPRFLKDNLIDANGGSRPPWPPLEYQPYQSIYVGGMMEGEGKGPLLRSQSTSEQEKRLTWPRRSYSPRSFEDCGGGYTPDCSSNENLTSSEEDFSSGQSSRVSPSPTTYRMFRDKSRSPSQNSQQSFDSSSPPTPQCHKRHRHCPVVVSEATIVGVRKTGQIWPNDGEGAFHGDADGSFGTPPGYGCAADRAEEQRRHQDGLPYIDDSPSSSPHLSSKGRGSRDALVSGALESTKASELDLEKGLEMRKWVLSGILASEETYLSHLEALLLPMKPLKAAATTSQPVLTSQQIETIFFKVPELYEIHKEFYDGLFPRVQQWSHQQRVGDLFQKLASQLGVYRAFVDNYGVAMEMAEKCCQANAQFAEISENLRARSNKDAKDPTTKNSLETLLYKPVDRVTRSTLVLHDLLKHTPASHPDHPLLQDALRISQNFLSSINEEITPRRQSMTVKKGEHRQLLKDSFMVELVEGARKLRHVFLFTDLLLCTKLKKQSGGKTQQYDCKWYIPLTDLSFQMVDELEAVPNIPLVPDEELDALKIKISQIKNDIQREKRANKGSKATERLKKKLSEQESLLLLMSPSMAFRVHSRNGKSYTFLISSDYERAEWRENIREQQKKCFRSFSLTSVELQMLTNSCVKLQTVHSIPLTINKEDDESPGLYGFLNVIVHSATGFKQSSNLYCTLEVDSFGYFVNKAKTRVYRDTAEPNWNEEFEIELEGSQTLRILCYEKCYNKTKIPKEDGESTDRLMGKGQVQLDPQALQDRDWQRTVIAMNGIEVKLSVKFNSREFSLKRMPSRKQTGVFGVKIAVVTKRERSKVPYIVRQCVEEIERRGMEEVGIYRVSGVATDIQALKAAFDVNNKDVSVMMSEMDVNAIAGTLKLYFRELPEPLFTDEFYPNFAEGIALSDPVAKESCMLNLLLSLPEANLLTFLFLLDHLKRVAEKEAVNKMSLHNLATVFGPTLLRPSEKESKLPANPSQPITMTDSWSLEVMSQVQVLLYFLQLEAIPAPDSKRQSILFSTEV
In short: (§2)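 KU812, K562 and MEG-01 cells were exposed to compound at the indicated concentrations for 1 h. Whole-cell lysates were then analysed by Western blot for phosphorylated signaling proteins.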

[9] = molecular target: T3, Bcr/Abl fusion protein (Homo sapiens); assay: Inhibition of BCR/ABL autophosphorylation at Y245 site in human KU812 cells at 300 nM after 1 hr by immunoblotting method; assay type: cell-based; in short: as §2
[10] = molecular target: T3, Bcr/Abl fusion protein (Homo sapiens); assay: Inhibition of BCR/ABL in human MEG01 cells assessed as downregulation of CrkL phosphorylation at […] site after 1 hr by immunoblotting method; assay type: cell-based; details: MEG-01; in short: as §2
[11] = molecular target: T3, Bcr/Abl fusion protein (Homo sapiens); assay: Inhibition of BCR/ABL in human K562 cells assessed as downregulation of ERK phosphorylation at Thr202/Tyr204 site after 1 hr by immunoblotting method; assay type: cell-based; in short: as §2
[12] = molecular target: T2, Proto-oncogene tyrosine-protein kinase Src; assay: Inhibition of SRC phosphorylation in human K562 cells at 0.01 to 3 uM after 1 hr by immunoblotting method; assay type: cell-based
In short: (§3)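 Cells were treated for 1 h at the indicated concentrations. Whole-cell lysates were then analysed by Western blot for phosphorylation of signalling proteins in the BCR-ABL pathway.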

[13] = molecular target: T2, Proto-oncogene tyrosine-protein kinase Src; assay: Inhibition of SRC phosphorylation in human MEG01 cells at 0.01 to 3 uM after 1 hr by immunoblotting method; assay type: cell-based; details: MEG-01; in short: as §3
K562 [14] = assay: Induction of cell cycle arrest in human K562 cells assessed as accumulation at G0/G1-phase after 12 hrs by propidium iodide/RNase staining based flow cytometry; assay type: functional
[15] = Tmax in Sprague-Dawley rat at 10 mg/kg, po; assay type: ADME, organism-based; details: in vivo
[16] = Cmax in Sprague-Dawley rat at 10 mg/kg, po; assay type: ADME, organism-based; design: dose 10 mg/kg, route oral; details: in vivo
[17] = AUC(0 to infinity) in Sprague-Dawley rat at 1 mg/kg, iv; assay type: ADME, organism-based; design: dose 1 mg/kg, route intravenous, time infinity; details: in vivo
K562 [18] = assay: Induction of apoptosis in human K562 cells xenografted in nu/nu mouse at 25 and 50 mg/kg/day, qd administered through oral gavage measured after 16 days by TUNEL staining-based assay; assay type: functional, organism-based
In short: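 Female nu/nu mice bore established K562 xenografts and received daily oral dosing at 25.0 or 50.0 mg/kg/d, or vehicle, starting when tumors reached 200 to 400 mm3, for 16 days. Groups had 5 animals; data are mean ± SEM. Tumor size and body weight were normalized to initial values, and final tumor weight was recorded. Tumor tissue was stained with HE, Ki-67 and TUNEL.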

[19] = system: Mast/stem cell growth factor receptor Kit (Homo sapiens), P10721 [L576P]; assay: Inhibition of partial length human KIT L576P mutant expressed in bacterial expression system assessed as residual activity at 1 uM relative to control
[20] = molecular target: Ephrin type-A receptor 8 (Homo sapiens) (UniProt P29322); assay: Inhibition of partial length human wild type EPHA8 expressed in bacterial expression system assessed as residual activity at 1 uM relative to control
Ephrin type-A receptor 8 (Homo sapiens), sequence (P29322 whole entry): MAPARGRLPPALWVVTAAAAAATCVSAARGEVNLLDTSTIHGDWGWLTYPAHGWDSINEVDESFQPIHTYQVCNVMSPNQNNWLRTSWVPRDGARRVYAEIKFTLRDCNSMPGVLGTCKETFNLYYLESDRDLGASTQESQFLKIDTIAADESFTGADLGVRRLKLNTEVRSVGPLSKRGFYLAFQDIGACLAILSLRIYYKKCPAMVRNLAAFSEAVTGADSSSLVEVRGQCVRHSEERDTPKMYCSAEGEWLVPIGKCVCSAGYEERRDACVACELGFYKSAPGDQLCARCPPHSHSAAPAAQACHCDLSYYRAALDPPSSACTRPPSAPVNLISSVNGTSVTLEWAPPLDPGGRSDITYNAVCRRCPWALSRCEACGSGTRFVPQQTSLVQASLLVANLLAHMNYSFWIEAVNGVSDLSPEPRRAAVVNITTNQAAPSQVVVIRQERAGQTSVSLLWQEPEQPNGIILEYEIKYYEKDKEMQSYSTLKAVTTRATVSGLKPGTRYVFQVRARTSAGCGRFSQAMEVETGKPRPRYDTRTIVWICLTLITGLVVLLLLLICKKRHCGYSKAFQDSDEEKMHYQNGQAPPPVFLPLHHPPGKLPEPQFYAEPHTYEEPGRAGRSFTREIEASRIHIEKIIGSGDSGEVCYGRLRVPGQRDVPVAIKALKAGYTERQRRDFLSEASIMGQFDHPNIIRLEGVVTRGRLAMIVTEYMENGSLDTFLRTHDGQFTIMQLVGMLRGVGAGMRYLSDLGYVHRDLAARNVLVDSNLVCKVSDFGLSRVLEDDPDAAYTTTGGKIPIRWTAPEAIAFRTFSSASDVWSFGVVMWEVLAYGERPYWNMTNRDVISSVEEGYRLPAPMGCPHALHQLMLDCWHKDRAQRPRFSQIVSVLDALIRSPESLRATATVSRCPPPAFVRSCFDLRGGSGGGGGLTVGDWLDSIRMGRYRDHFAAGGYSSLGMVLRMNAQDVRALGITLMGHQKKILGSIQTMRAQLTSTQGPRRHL

[21] = molecular target: T1, Mitogen-activated protein kinase 14; assay: Inhibition of full length human wild type p38-alpha expressed in bacterial expression system assessed as residual activity at 1 uM relative to control
[22] = molecular target: T3, Bcr/Abl fusion protein (Homo sapiens); details: BaF3
[23] = molecular target: T4, Discoidin domain-containing receptor 2 (Homo sapiens) (UniProt Q16832); details: BaF3
T4 sequence (whole entry): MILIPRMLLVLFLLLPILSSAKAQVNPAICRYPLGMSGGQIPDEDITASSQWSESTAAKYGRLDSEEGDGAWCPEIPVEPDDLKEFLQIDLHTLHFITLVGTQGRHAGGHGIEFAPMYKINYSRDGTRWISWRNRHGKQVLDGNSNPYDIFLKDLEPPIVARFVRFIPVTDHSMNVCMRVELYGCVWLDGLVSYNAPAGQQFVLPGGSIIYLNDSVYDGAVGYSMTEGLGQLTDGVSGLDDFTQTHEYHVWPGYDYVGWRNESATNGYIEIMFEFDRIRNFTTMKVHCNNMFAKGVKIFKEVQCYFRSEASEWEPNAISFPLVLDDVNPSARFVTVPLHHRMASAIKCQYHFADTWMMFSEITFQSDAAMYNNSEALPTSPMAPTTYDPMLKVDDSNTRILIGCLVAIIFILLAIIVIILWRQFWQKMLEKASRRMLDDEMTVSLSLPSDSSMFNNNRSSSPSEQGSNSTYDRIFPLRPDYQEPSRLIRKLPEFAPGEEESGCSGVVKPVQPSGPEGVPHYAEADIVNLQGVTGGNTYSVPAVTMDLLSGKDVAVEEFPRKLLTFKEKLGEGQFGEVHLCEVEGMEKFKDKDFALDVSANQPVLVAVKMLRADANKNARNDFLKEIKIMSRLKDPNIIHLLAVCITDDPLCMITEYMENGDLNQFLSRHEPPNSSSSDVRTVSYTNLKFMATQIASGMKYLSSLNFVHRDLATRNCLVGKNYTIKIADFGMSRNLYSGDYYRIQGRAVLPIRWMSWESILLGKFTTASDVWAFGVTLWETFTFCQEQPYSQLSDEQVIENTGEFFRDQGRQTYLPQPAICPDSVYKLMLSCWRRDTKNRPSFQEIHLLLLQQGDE

[24] = molecular target: Tyrosine-protein kinase HCK (Homo sapiens) (UniProt P08631); details: BaF3
Tyrosine-protein kinase HCK (Homo sapiens), sequence (P08631 2-526 limits assumed): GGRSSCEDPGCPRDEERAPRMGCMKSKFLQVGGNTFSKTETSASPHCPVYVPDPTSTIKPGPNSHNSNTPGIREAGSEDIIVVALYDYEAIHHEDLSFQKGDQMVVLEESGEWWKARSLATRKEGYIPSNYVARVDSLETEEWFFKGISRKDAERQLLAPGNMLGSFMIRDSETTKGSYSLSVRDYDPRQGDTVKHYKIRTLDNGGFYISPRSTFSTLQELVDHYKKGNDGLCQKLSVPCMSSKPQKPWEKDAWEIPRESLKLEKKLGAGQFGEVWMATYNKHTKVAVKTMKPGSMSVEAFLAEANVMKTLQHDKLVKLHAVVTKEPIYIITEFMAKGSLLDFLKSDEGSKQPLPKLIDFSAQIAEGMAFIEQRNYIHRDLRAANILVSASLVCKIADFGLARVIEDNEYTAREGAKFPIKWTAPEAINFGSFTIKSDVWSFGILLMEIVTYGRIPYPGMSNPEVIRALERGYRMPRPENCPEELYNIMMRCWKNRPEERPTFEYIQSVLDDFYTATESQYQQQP

[25] = system: Bcr/Abl fusion protein (Homo sapiens), P00519+P11274 [F317L]; details: BaF3
BaF3 = details: Homo sapiens

Work on `CNc1nc(Nc2ccc(C)c(N)c2)ncc1C(=O)Nc1cc(NC(=O)c2cccc(C(F)(F)F)c2)ccc1C` yielded a GI50 at 72 h [1] greater than 10000 nM, an IC50 [2] greater than 10000 nM and an IC50 [3] of 62 nM. It also gave an IC50 [4] of 90 nM, a GI50 [5] greater than 10000 nM and a GI50 [6] greater than 10000 nM. For the same molecule, the GI50 (HEL) was greater than 10000 nM, the GI50 at 72 h [7] was greater than 10000 nM and the inhibition [8] was “Active”. The inhibition [9] was “Active”, the inhibition [10] was “Dose-dependent effect” and the inhibition [11] was “Dose-dependent effect”. The inhibition [12] was “inactive”, the inhibition [13] was “inactive” and the Activity (K562 [14]) was “Dose-dependent effect”. For the same molecule, the Tmax [15] was 1 h, the Cmax [16] was 368 ng/mL and the AUC(0-inf) [17] was 721 ng·h/mL. The Activity (K562 [18]) was “Active”, the Activity [19] was 0.8% and the Activity [20] was 0.8%. It also gave an Activity [21] of 0%, a GI50 [22] of 7 nM and a GI50 [23] greater than 10000 nM. It also gave a GI50 [24] of 980 nM, a GI50 [25] of 45 nM and a GI50 (BaF3) of 9250 nM.
